Published values of several laboratories.
Compare with care: the assays were run in different laboratories.
EGFR G719C: Epidermal growth factor receptor (EGFR, Homo sapiens, UniProt P00533, G719C)
EGFR: Epidermal growth factor receptor (EGFR, Homo sapiens, UniProt P00533)
EGFR L858R/T790M: Epidermal growth factor receptor (EGFR, Homo sapiens, UniProt P00533, L858R/T790M)
EGFR T790M: Epidermal growth factor receptor (EGFR, Homo sapiens, UniProt P00533, T790M)
EGFR G719S: Epidermal growth factor receptor (EGFR, Homo sapiens, UniProt P00533, G719S)
EGFR L861Q: Epidermal growth factor receptor (EGFR, Homo sapiens, UniProt P00533, L861Q)
EGFR del746-750: Epidermal growth factor receptor (EGFR, Homo sapiens, UniProt P00533, del746-750)
EGFR del747-752/P753S: Epidermal growth factor receptor (EGFR, Homo sapiens, UniProt P00533, del747-752/P753S)

SMILES | target | test | setting | quantity | value
CC1CCCN1c1nccc(-c2cnn3ncccc23)n1 (stereo not shown) | EGFR G719C | binding | 1 µM | remaining binding | 100%
O=C(Nc1c[nH]nc1C(=O)NC1CCNCC1)c1cc(F)cc(F)c1 | EGFR G719C | binding, competition with immobilised ligand | 1 µM | remaining binding | 100%
COc1cc(Nc2c(C#N)cnc3cc(OCCCN4CCN(C)CC4)c(OC)cc23)c(Cl)cc1Cl | EGFR | cell-free assay | 0.5 µM | remaining signal | 3.84%
C[C@H]1CCN(c2nccc(-c3cnn4ncccc34)n2)C1 | EGFR L858R/T790M | binding | 1 µM | remaining binding | 80%
O=C(Nc1cnn(-c2csc(C(=O)NC3COC3)c2)c1)Nc1c(F)cccc1Cl | EGFR | enzyme activity, inhibitor | 5 µM | remaining activity | 89.4%
Nc1ncnc2occ(-c3ccc(NC(=O)Nc4cc(C(F)(F)F)ccc4F)cc3)c12 | EGFR T790M | cell-free assay | 20 µM | remaining signal | 12%
Cc1ccc(C(=O)Nc2ccc(CN3CCN(C)CC3)c(C(F)(F)F)c2)cc1C#Cc1cnc2cccnn12 | EGFR G719C | cell-free assay | 23.5 nM | remaining signal | 88%
CC(C)c1ccc(NC(=O)c2cccs2)c(-c2nc3ccccc3[nH]c2=O)c1 | EGFR | enzyme activity, inhibitor | 1 µM | activity vs control | 93%
CCS(=O)(=O)c1cc2cc(C[C@](O)(CC(C)(C)c3ccc(F)cc3C(N)=O)C(F)(F)F)[nH]c2cn1 | EGFR T790M | cell-free assay, competition with immobilised ligand | 1 µM | remaining binding | 78%
C=CC(=O)Nc1cc(Nc2nc(N3CCc4sccc4C3)c3cccnc3n2)c(OC)cc1N(C)CCN(C)C | EGFR L858R/T790M | enzyme activity, inhibitor, ELISA | 0.1 µM | inhibition | 19.2%
O=C(c1ccc(Nc2ncc(Cl)c(-c3ccc(Cl)s3)n2)cc1)N1CCC(N2CCCC2)CC1 | EGFR G719S | binding, competition with immobilised ligand | 1 µM | remaining binding | 96%
O=C(O)[C@@H]1[C@@H](Cn2nnc3ccccc3c2=O)CC[C@H]1C(=O)c1ccc(OCCC2CCOCC2)cc1 | EGFR T790M | cell-free assay, competition with immobilised ligand | 1 µM | remaining binding | 94%
Cc1ccc(Nc2nccc(N(C)c3ccc4c(C)n(C)nc4c3)n2)cc1S(N)(=O)=O | EGFR | cell-free assay | 0.5 µM | remaining signal | 91%
c1cnn2ncc(-c3ccnc(N4CCC45COC5)n3)c2c1 | EGFR G719S | binding | 1 µM | remaining binding | 100%
O=C(c1ccc(Nc2ncc(Cl)c(-c3cc4ccccc4s3)n2)cc1)N1CCC(N2CCCC2)CC1 | EGFR L861Q | binding, competition with immobilised ligand | 1 µM | remaining binding | 92%
COc1cnc(Nc2cccc(S(N)(=O)=O)c2)nc1N1CCN(c2ccccc2)CC1 | EGFR G719S | binding, competition with immobilised ligand | 1 µM | remaining binding | 100%
Cc1cc(NC(=O)c2cccc3cc(-c4cccc5[nH]nc(N)c45)ccc23)ccc1F | EGFR T790M | enzyme activity, inhibitor | 0.1 µM | activity vs control | 98%
CC(C)[C@@H]1NC(=O)CCNC(=O)CCNC(=O)[C@H](Cc2ccc(O)cc2)NC(=O)[C@H](Cc2ccc(O)cc2)NC(=O)[C@H](Cc2ccccc2)NC(=O)[C@@H](Cc2ccc(O)cc2)NC(=O)CSC[C@@H](C(=O)NCC(N)=O)NC(=O)CCNC(=O)[C@H](CCCNC(=N)N)NC(=O)[C@H](CCCNC(=N)N)NC(=O)[C@H](Cc2ccc(O)cc2)NC(=O)[C@H](C(C)C)NC(=O)[C@H](C(C)C)NC(=O)[C@H](CC(N)=O)NC1=O | EGFR | binding, SPR | – | kon | 217000 M⁻¹ s⁻¹
CN(c1nccc(-c2cnn3ncccc23)n1)C1CC1 | EGFR del746-750 | binding | 1 µM | remaining binding | 100%
Cn1nc(C(F)(F)F)cc1-c1cnc(N2CCc3cc(S(=O)(=O)Nc4c(F)cc(Cl)cc4F)cc(N4CCCC4=O)c32)nc1 | Epidermal growth factor receptor (EGFR, Homo sapiens, UniProt P00533, del752-759) | cell-free assay, competition with immobilised ligand | 1 µM | remaining binding | 100%
N[C@@H]1CCN(c2nccc(-c3cnn4ncccc34)n2)C1 | EGFR del746-750 | binding | 1 µM | remaining binding | 100%
COc1cc2ncnc(Nc3ccc(Oc4ccccc4)cc3C)c2cc1OC | EGFR L858R/T790M | enzyme activity, inhibitor | 1 µM | inhibition | 26%

SMILES | target | test | setting | quantity | value
COc1ccc(COc2ccc(Cc3cnc(N)nc3N)cc2OC)cc1 | EGFR | cell-free assay | 0.5 µM | remaining signal | 96.9%
CC(C)[C@@H]1NC(=O)[C@H](CCCNC(=N)N)NC(=O)[C@H](Cc2ccc(O)cc2)NC(=O)[C@H](C(C)C)NC(=O)[C@H](C(C)C)NC(=O)[C@H](CCCNC(=N)N)NC(=O)[C@H](CC(=O)O)NC(=O)[C@H](CC(=O)O)NC(=O)[C@H](C)NC(=O)[C@H](Cc2ccc(O)cc2)NC(=O)[C@H](Cc2ccc(O)cc2)NC(=O)[C@H](Cc2ccccc2)NC(=O)[C@@H](Cc2ccc(O)cc2)NC(=O)CSC[C@@H](C(=O)NCC(N)=O)NC(=O)[C@H](C)NC1=O | EGFR | binding, SPR | – | kon | 166000 M⁻¹ s⁻¹
COc1ccc2c(c1)O[C@H](c1ccc(OC)c(OC)c1)C[C@@H]2NC(=O)C1(c2ccc3c(c2)OC(F)(F)O3)CC1 | EGFR G719S | cell-free assay, competition with immobilised ligand | 1 µM | remaining binding | 99%
Cc1cnn2ncc(-c3ccnc(N(C)C)n3)c2c1 | EGFR T790M | binding | 1 µM | remaining binding | 100%
CC(C)(C)c1nc2c(s1)c1nc(N)ncc1c1ccc(NS(=O)(=O)c3c(F)cccc3F)c(F)c12 | EGFR | enzyme activity, inhibitor, radiometric | 1 µM | remaining activity | 104%
CN(C)c1nccc(-c2cnc3ncccn23)n1 | EGFR G719S | binding | 1 µM | remaining binding | 84%
O=C(NCCCN1CCOCC1)c1ccc(Nc2ncc(Cl)c(-c3ccc(Cl)s3)n2)cc1 | EGFR del747-752/P753S | binding, competition with immobilised ligand | 1 µM | remaining binding | 98%
Cc1ccc(NC(=O)c2ccc(C)c(C(F)(F)F)c2)cc1C#Cc1nn(C2CCC(O)CC2)c2ncnc(N)c12 (stereo not shown) | EGFR | cell-free assay | 10 µM | remaining signal | 11%
C=C(Cl)C(=O)Nc1cc(Nc2nc(N3CCc4sccc4C3)c3sccc3n2)c(OC)cc1N(C)CCN(C)C | EGFR L858R/T790M | enzyme activity, inhibitor, ELISA | 0.1 µM | inhibition | 90.3%
CC(=O)c1c(NS(C)(=O)=O)c2cc(-c3ccc(Cl)cc3)c(-c3ccc(Cl)cc3Cl)nc2n(C)c1=O | EGFR L861Q | cell-free assay, competition with immobilised ligand | 1 µM | remaining binding | 100%
O=C1Nc2ccc(Cl)cc2C1=Cc1cc(Cl)c(O)c(Cl)c1 | EGFR | cell-free assay | 0.5 µM | remaining signal | 93.5%
C[C@H](c1ccnc(Nc2nc3ccc(-c4cc(N(C)C)ncn4)cc3[nH]2)c1)N1CCN(C(=O)CC(F)(F)F)CC1 | Epidermal growth factor receptor (EGFR, Homo sapiens, UniProt P00533, A750P/del747-749) | cell-free assay, competition with immobilised ligand | 0.1 µM | remaining binding | 89%
Cc1cnc(NC2CCOCC2)nc1-n1cnc(C(=O)NC(CN)c2cc(F)cc(Cl)c2)c1 (stereo not shown) | EGFR T790M | enzyme activity, inhibitor, radiometric | 1 µM | remaining activity | 98%
CCN1CCN(Cc2ccc(C(=O)Nc3ccc(C)c(Oc4ccc5c(c4)CC(=O)N5)c3)cc2C(F)(F)F)CC1 | EGFR del746-750 | binding, competition with immobilised ligand | 1 µM | remaining binding | 99%
CCC(=O)Nc1cc(Nc2nc(N3CCc4sccc4C3)c3cccnc3n2)c(OC)cc1N1CCC(N(C)C)CC1 | EGFR L858R/T790M | enzyme activity, inhibitor, ELISA | 0.1 µM | inhibition | 22.5%
O=C(c1ccc(Nc2nccc(-c3cc4ccccc4s3)n2)cc1)N1CCC(N2CCCC2)CC1 | EGFR G719S | binding, competition with immobilised ligand | 1 µM | remaining binding | 94%
CCC(=O)N[C@@H]1CC[C@H](C(=O)N(C)c2ccc(-c3nc4ccccc4o3)cc2)C1 | EGFR G719S | cell-free assay, competition with immobilised ligand | 1 µM | remaining binding | 96%
C=CC(=O)Nc1cccc(Oc2nc(Nc3ccc(N4CCN(C)CC4)cc3)nc3ccsc23)c1 | EGFR L858R/T790M | enzyme activity, inhibitor, ELISA | 0.1 µM | inhibition | 98.4%
C[C@@]1(Cc2ccc(C#N)cc2)C(=O)N(c2cc(Cl)cc(Cl)c2)c2ncc(C(=O)NC3(c4nc(C5CCC5)no4)CC3)n21 | EGFR del747-752/P753S | cell-free assay, competition with immobilised ligand | 1 µM | remaining binding | 58%
COc1cc(-c2cc(-c3ccc(N4CCNCC4)cc3)cnc2N)cc(OC)c1OC | EGFR L861Q | enzyme activity, inhibitor | 0.1 µM | inhibition | 6%
CC/C(=N\NC(=O)NCc1cccc(O)c1)c1ccc(O)c(C)c1O | Epidermal growth factor receptor (EGFR, Homo sapiens, UniProt P00533, del746-750/T790M) | enzyme activity, inhibitor | 0.1 µM | inhibition | -0.8%
